Among the data in ChEMBL document CHEMBL4028900, “Design of Novel 3-Pyrimidinylazaindole CDK2/9 Inhibitors with Potent In Vitro and In Vivo Antitumor Efficacy in a Triple-Negative Breast Cancer Model” (J Med Chem, 2017) are inhibition in vivo and Activity values, retold here.

One data set has as its system 4T1. Put plainly: Antitumor activity against mouse 4T1 cells allografted in Balb/C mouse assessed as tumor growth inhibition at 5 mg/kg, iv administered every 3 days for 21 days measured 2 times for every week during dosing relative to control. The format is functional. The following applies: 4T1, iv, read-out: TGI. An outline of the steps:
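4T1 cells were grown in RPMI-1640 with 10% FBS, pyruvate and NEAA at 37 °C and 5% CO2. Female Balb/C mice received 1×10^6 cells into the second mammary fat pad. At about 100 mm3, mice were grouped five per group and dosed by tail vein in 200 µL (PBS diluent) every three days for 21 days. Tumor volume (L×B²/2, caliper) and body weight were taken twice weekly. The experiment was repeated twice.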

Data set [1] concerns Mus musculus. The data set is described as follows: Toxicity in Balb/C mouse allografted with mouse 4T1 cells assessed as body weight loss at 5 mg/kg, iv administered every 3 days for 21 days measured 2 times for every week during dosing. The format is organism-based. As to conditions: in vivo. An outline of the steps:
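Female Balb/c mice received 1×10^6 4T1 cells into the second mammary fat pad. At about 100 mm3 tumor volume they were split into groups of five. Doses were given iv by tail vein in 200 µL every three days for 21 days, with a PBS diluent control. Body weight and tumor size were measured twice weekly, and the experiment was repeated twice.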

The test system of data set [2] is Mus musculus. The data set is described as follows: Toxicity in Balb/C mouse allografted with mouse 4T1 cells assessed as mortality at 5 mg/kg, iv administered every 3 days for 21 days. The format is organism-based. The following applies: in vivo.

Take `COc1cccc2c1C(=O)c1c(O)c3c(c(O)c1C2=O)C[C@@](O)(C(=O)CO)C[C@@H]3O[C@H]1C[C@H](N)[C@H](O)[C@H](C)O1` [DOXORUBICIN]: the inhibition in vivo at 5 mg/kg in the data set with 4T1 stood at 97.3%. The values for the Activity result with Mus musculus [1] and with Mus musculus [2] were “Toxic” and “Non-Toxic”, respectively.
